Measurements as given in ChEMBL document CHEMBL1153740, “Quassinoids from Eurycoma longifolia” (J Nat Prod, 2009).

system: HT-1080; assay: Cytotoxicity against human HT1080 cells after 72 hrs by MTT assay; assay type: functional, cell-based; settings: HT-1080, 72 h
In short: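 HT-1080 human fibrosarcoma cells, harvested in exponential growth, seeded at 2 × 10^3 cells/well and left 24 h at 37 °C in humidified 5% CO2 to attach. Exposed to varying concentrations of test compounds in medium for 72 h. MTT (0.5 mg/mL) added for 2 h, formazan extracted with DMSO, absorbance read at 550 nm. Viability and IC50 taken from means of three wells.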

| SMILES | IC50 |
| --- | --- |
| CC1=CC(=O)[C@]2(C)[C@H]3[C@@H](O)[C@@H]4OC(=O)[C@@H]([C@H]4C)[C@]3(C)C(=O)C[C@@H]12 [LAURYCOLACTONE A] | > 100 µM |
| CC1=CC(=O)[C@@H](O)[C@@]2(C)[C@H]1[C@@H](O)C(=O)[C@@]1(C)[C@H]3C(=O)O[C@H]([C@@H]3C)[C@H](O)[C@@H]12 | 5 µM |
| C[C@H]1[C@H]2OC(=O)[C@@H]1[C@]1(C)C(=O)C=C3[C@@](C)([C@H]1[C@H]2O)[C@H](O)[C@@H](O)[C@H]1O[C@@]31C | > 100 µM |
| COc1cccc2c1C(=O)c1c(O)c3c(c(O)c1C2=O)C[C@@](O)(C(=O)CO)C[C@@H]3O[C@H]1C[C@H](N)[C@H](O)[C@H](C)O1 [DOXORUBICIN] | 0.53 µM |
| C=C1C[C@H](O)[C@@H](O)[C@@]2(C)[C@H]1CC(=O)[C@@]1(C)[C@H]3C(=O)O[C@H]([C@@H]3C)[C@H](O)[C@@H]12 | 45 µM |
| CC1=CC(=O)[C@@H](O)[C@@]2(C)[C@H]1[C@@H](O)[C@H]1OC(=O)[C@H](O)[C@@]3(O)[C@@H](C)[C@@H](O)[C@H](O)[C@H]2[C@@]13C | 90 µM |
| C[C@H]1[C@H]2OC(=O)[C@@H]1[C@]1(C)C(=O)C=C3C4(C)OC4C(=O)[C@@H](O)[C@]3(C)[C@H]1[C@H]2O (stereo partly drawn) | > 100 µM |
| CC1=CC(=O)[C@@H](O)[C@@]2(C)C1=CC(=O)[C@]1(C)[C@@H]2[C@@H](O)[C@@H]2OC(=O)[C@H]1[C@H]2C | 5.3 µM |
| CC1=CC(=O)[C@@H](O)[C@@]2(C)[C@H]1CC(=O)[C@@]1(C)[C@H]3C(=O)O[C@H]([C@@H]3C)[C@H](O)[C@@H]12 [EURYCOMALACTONE] | 0.98 µM |
| CC1=CC(=O)[C@@H](O)[C@]2(C)[C@H]3[C@@H](O)[C@H](O)[C@H](C)[C@]4(O)[C@@H](O)C(=O)O[C@H](C[C@@H]12)[C@]34C | 1.1 µM |
| CC1=CC(=O)[C@@H](O)[C@]2(C)[C@H]3[C@]4(O)OC[C@@]35[C@@H](C[C@@H]12)OC(=O)[C@H](O)[C@]5(O)[C@@H](C)[C@H]4O | 90 µM |
| CC1=CC(=O)[C@@H](O)[C@@]2(C)[C@H]1[C@@H](O)[C@H]1OC(=O)C3[C@@H](C)[C@H](O)[C@H](O)[C@H]2[C@]31C (stereo partly drawn) [LONGILACTONE] | 19 µM |
| CC1=CC(=O)[C@@]2(C)C1=CC(=O)[C@]1(C)[C@@H]2[C@@H](O)[C@@H]2OC(=O)[C@H]1[C@H]2C [LAURYCOLACTONE B] | > 100 µM |
| C[C@H]1[C@H]2OC(=O)[C@@H]1[C@]1(C)C(=O)C=C3[C@H](C)C[C@H](O)[C@@H](O)[C@]3(C)[C@H]1[C@H]2O [EURYCOMALIDE A] | 90 µM |
| O=c1[nH]cc(F)c(=O)[nH]1 [FLUOROURACIL] | 5.2 µM |
| CC1=C[C@H](O)[C@@H](O)[C@@]2(C)C1=CC(=O)[C@]1(C)[C@@H]2[C@@H](O)[C@@H]2OC(=O)[C@H]1[C@H]2C [EURYCOMALIDE B] | 39 µM |
| CC1=CC(=O)[C@@H](O)[C@]2(C)[C@H]3[C@@H](O)[C@@H]4OC(=O)[C@@H]([C@H]4C)[C@]3(C)C(=O)C[C@@]12O | 8.8 µM |
| CC1=C2C(=O)[C@H](O)[C@]3(C)[C@H]([C@@H](O)[C@@H]4OC(=O)[C@H]3[C@H]4C)[C@@]2(C)[C@H](O)[C@@H](O)C1 | > 100 µM |
| CC1=C[C@H](O)[C@@H](O)[C@@]2(C)[C@H]1[C@@H](O)C(=O)[C@@]1(C)[C@H]3C(=O)O[C@H]([C@@H]3C)[C@H](O)[C@@H]12 | 65 µM |
| CC1=CC(=O)[C@@H](O)[C@]2(C)[C@H]3[C@@H](O)[C@@H]4OC(=O)[C@@H]([C@H]4C)[C@]3(C)[C@H](O)C[C@@H]12 | 6.2 µM |
| CC(=O)O[C@@H]1[C@H](C)[C@]2(O)[C@@H](OC(C)=O)C(=O)O[C@@H]3C[C@H]4C(C)=CC(=O)[C@@H](O)[C@]4(C)[C@H]4[C@]1(O)OC[C@]432 | > 100 µM |
| CC1=CC(=O)O[C@@H]1[C@@]1(C)C[C@H]2OC(=O)[C@H](O)[C@@]3(O)[C@@H](C)[C@@H](O)[C@@]4(O)OC[C@]23[C@@H]14 | > 100 µM |
| CC1=C[C@H](O)[C@@H](O)[C@@]2(C)[C@H]1CC(=O)[C@@]1(C)[C@H]3C(=O)O[C@H]([C@@H]3C)[C@H](O)[C@@H]12 [EURYCOLACTONE E] | 7.3 µM |
